{"source": "paper PMC2585982", "about": "(Toxicology and applied pharmacology, 2008)", "key": {"PXR [1]": {"molecular_target": "T1, PXR (Mus musculus, UniProt O54915)", "T1 sequence (O54915 1-431)": "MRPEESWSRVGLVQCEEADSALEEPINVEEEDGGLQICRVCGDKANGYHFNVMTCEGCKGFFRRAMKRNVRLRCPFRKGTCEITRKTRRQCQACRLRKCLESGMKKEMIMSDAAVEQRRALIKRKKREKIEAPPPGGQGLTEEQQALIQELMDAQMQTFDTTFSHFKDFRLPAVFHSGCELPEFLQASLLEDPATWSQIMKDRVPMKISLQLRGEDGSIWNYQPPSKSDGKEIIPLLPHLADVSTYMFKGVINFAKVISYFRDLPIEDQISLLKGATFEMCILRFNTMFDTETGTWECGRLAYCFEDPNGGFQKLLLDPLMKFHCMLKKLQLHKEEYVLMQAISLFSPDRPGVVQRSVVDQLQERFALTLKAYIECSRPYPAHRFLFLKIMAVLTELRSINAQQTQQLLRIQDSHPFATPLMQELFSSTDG", "T1 sequence (P19793 1-462 partner)": "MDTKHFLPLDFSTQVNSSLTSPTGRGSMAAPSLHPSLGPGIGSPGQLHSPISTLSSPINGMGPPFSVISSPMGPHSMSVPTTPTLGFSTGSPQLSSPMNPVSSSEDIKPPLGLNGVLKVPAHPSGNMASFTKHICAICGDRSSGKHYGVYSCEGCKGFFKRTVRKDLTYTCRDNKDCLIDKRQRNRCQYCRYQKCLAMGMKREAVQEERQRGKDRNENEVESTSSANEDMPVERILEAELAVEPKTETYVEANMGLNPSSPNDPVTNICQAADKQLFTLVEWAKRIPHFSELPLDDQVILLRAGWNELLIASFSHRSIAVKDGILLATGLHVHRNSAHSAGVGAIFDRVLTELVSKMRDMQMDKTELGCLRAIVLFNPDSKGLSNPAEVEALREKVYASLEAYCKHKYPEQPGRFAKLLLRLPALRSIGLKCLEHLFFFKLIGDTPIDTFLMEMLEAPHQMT", "experiment": "PXR-DR3 reporter assay", "assay_type": "cell-based", "details": "CV-1 cells, full length PXR"}, "PXR LBD and SRC-1 RID": {"molecular_target": "PXR LBD and SRC-1 RID (Mus musculus, UniProt O54915)", "sequence (Q15788 570-780 partner limits assumed, one chain of several)": "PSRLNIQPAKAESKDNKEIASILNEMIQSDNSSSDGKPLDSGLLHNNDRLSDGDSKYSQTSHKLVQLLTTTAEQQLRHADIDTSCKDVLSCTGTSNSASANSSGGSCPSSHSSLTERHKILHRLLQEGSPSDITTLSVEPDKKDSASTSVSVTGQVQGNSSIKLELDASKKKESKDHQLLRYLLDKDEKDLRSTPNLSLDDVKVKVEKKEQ", "experiment": "Mammalian two-hybrid assay, Gal-SRC-1 RID + VP-L-PXR in CV-1 cells", "assay_type": "cell-based", "details": "isopimpinellin 50 μM; PCN 10 μM; Figure 7A", "how_it_was_run": "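Mammalian two-hybrid in CV-1 cells co-transfected with Gal-SRC-1 RID and/or VP-L-PXR, plus MH100-tk-luc reporter and CMX-β-gal. Cells were exposed to compound or solvent control in medium for 18–24 h. Interaction was taken as luciferase activity normalised to β-gal activity; mean ± SD.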"}, "PXR [2]": {"molecular_target": "T2, PXR (Mus musculus, UniProt O54915)", "T2 sequence (O54915 143-430 limits assumed)": "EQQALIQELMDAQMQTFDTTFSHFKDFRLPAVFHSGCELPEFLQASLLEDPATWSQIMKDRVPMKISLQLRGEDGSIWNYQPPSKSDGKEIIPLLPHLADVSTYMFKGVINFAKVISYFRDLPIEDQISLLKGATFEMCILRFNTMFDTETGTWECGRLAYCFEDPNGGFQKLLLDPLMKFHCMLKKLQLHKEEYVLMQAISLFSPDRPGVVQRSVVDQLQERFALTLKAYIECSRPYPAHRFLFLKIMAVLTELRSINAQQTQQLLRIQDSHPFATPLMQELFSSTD", "experiment": "GAL-PXR reporter assay", "assay_type": "cell-based", "details": "CV-1 cells, 18–24 h"}, "rat PXR": {"system": "rat PXR", "details": "read-out: EC50, activation of rat PXR; ref Yang and Yan, 2007; cited from earlier work"}, "human PXR": {"system": "human PXR", "details": "read-out: EC50, activation of human PXR; ref Yang and Yan, 2007; cited from earlier work"}, "GST (DCNB, GST μ)": {"system": "GST (DCNB, GST μ)", "experiment": "Liver cytosolic GST activity, DCNB as substrate, after oral dosing of mice", "assay_type": "in vivo", "details": "C57BL/6 mice, 100 mg/kg p.o. 3 days, vs corn oil"}, "P450 1A1/1A2": {"system": "P450 1A1/1A2", "experiment": "Western blot of liver microsomes, P450 1A1/1A2 protein expression", "details": "C57BL/6 mice, 100 mg/kg p.o. 3 days"}, "NQO": {"system": "NQO", "experiment": "Liver cytosolic NQO activity", "assay_type": "in vivo, mice", "details": "C57BL/6 mice, 100 mg/kg p.o. 3 days, vs corn oil"}, "P450 3A11": {"system": "P450 3A11", "experiment": "Western blot of liver microsomes, P450 3A11 protein expression", "details": "C57BL/6 mice, 100 mg/kg p.o. 3 days"}, "P450 2B10": {"system": "P450 2B10", "experiment": "Western blot of liver microsomes, P450 2B10 protein expression", "details": "C57BL/6 mice, 100 mg/kg p.o. 3 days"}}, "data": [{"smiles": "CC(=O)[C@H]1[C@H](C#N)C[C@H]2[C@@H]3CC=C4C[C@@H](O)CC[C@]4(C)[C@H]3CC[C@@]21C", "note": "[PCN, reference compound]", "values": [{"measurement": "Max (concentration to reach maximal effect), PXR-DR3", "setting": "PXR [1]", "value": 100, "unit": "nM"}, {"measurement": "ED50, PXR-DR3 activation", "setting": "PXR [1]; 18–24 h", "value": 0.02, "unit": "µM"}, {"measurement": "Induced interaction of PXR LBD and SRC-1 RID compared to the control", "setting": "PXR LBD and SRC-1 RID", "value": "similar"}, {"measurement": "Max (concentration to reach maximal effect), GAL-PXR", "setting": "PXR [2]", "value": "3,000 nM"}, {"measurement": "ED50, GAL-PXR activation", "setting": "PXR [2]; luciferase normalized by β-gal", "value": 0.063, "unit": "µM"}]}, {"smiles": "COc1c2occc2cc2ccc(=O)oc12", "note": "[8-methoxypsoralen]", "values": [{"measurement": "EC50", "setting": "rat PXR", "value": 14, "unit": "µM"}, {"measurement": "EC50", "setting": "human PXR", "value": 14, "unit": "µM"}]}, {"smiles": "O=c1ccc2ccccc2o1", "note": "[coumarin, 1,2-benzopyrone]", "values": [{"measurement": "GST activity using DCNB as a substrate, liver cytosol", "setting": "GST (DCNB, GST μ)", "value": "highest increase"}, {"measurement": "P450 1A1/1A2 protein expression (western blot densitometry)", "setting": "P450 1A1/1A2", "value": "did not have any apparent effect"}, {"measurement": "Increase in NQO activity, liver cytosol", "setting": "NQO", "value": "2–3 fold"}, {"measurement": "P450 3A11 protein expression (western blot densitometry)", "setting": "P450 3A11", "value": "did not have any apparent effect"}, {"measurement": "P450 2B10 protein expression (western blot densitometry)", "setting": "P450 2B10", "value": "did not have any apparent effect"}]}, {"smiles": "COc1cc(OC)c2ccc(=O)oc2c1", "note": "[limettin, 5,7-dimethoxycoumarin]", "values": [{"measurement": "P450 1A1/1A2 protein expression (western blot densitometry)", "setting": "P450 1A1/1A2", "value": "did not have any apparent effect"}, {"measurement": "P450 3A11 protein expression (western blot densitometry)", "setting": "P450 3A11", "value": "did not have any apparent effect"}, {"measurement": "P450 2B10 protein expression (western blot densitometry)", "setting": "P450 2B10", "value": "did not have any apparent effect"}]}, {"smiles": "CC(C)=CCC/C(C)=C/COc1ccc2ccc(=O)oc2c1", "note": "[auraptene]", "values": [{"measurement": "P450 1A1/1A2 protein expression (western blot densitometry)", "setting": "P450 1A1/1A2", "value": "did not have any apparent effect"}, {"measurement": "P450 3A11 protein expression (western blot densitometry)", "setting": "P450 3A11", "value": "did not have any apparent effect"}, {"measurement": "P450 2B10 protein expression (western blot densitometry)", "setting": "P450 2B10", "value": "did not have any apparent effect"}]}]}
